Laboratory results from ChEMBL document CHEMBL1671690, “Madurella mycetomatis is not susceptible to the echinocandin class of antifungal agents” (2010).
≈ marks a conversion by molar mass, not a printed value. Calls of active or inactive are those of the source. The calls are words filed in the database; no cut-off is given here. Numbered stars: 1 amine (or outer) side, 2 acyl side, 3 side chain; on linkers, the order of the positions; unused ones are H or OH. Bridge positions count the residues as written; N and C are the ends. Square brackets hold non-standard residues; d marks the D form. Peptide text beside a SMILES is read from it. * marks the point of attachment. hTyr(3S-OH,4S-OH,3'-OSO3H) = N[C@H](C(=O)O)[C@H](O)[C@@H](O)c1ccc(O)c(OS(=O)(=O)O)c1; pTerphenylCO(4''-OnC5H11) = CCCCCOc1ccc(-c2ccc(-c3ccc(C(=O)*)cc3)cc2)cc1; Orn(4R-OH,5R-OH) = O=C([C@H](C[C@@H](O)[C@@H](O)N[*:3])N[*:1])[*:2]; hTyr(3S-OH,4S-OH) = N[C@H](C(=O)O)[C@H](O)[C@@H](O)c1ccc(O)cc1; Pro(3S-OH,4S-Me) = C[C@H]1CN[C@H](C(=O)O)[C@H]1O; X1 = CCCCCOc1ccc(-c2cc(-c3ccc(C(=O)*)cc3)no2)cc1; Gln(3R-OH) = NC(=O)C[C@@H](O)[C@H](N)C(=O)O; Hyp = O=C(O)[C@@H]1C[C@@H](O)CN1

Experiments:
[1] = Antifungal activity against Madurella mycetomatis isolate 31 by XTT assay; format: functional
How it was run: (§1)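 Ketoconazole, caspofungin and anidulafungin diluted in DMSO, micafungin in normal saline. Viability read by XTT reduction. MIC is the first concentration giving >80% spectrophotometric reduction. Done independently in triplicate.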

[2] = Antifungal activity against Madurella mycetomatis isolate 35 by XTT assay; format: functional; how it was run: as §1
[3] = Antifungal activity against Madurella mycetomatis isolate 36 by XTT assay; format: functional; how it was run: as §1
[4] = Antifungal activity against Madurella mycetomatis isolate 39 by XTT assay; format: functional; how it was run: as §1
[5] = Antifungal activity against Madurella mycetomatis isolate 41 by XTT assay; format: functional; how it was run: as §1
[6] = Antifungal activity against Madurella mycetomatis isolate 43 by XTT assay; format: functional; how it was run: as §1
[7] = Antifungal activity against Madurella mycetomatis isolate 45 by XTT assay; format: functional; how it was run: as §1
[8] = Antifungal activity against Madurella mycetomatis isolate 46 by XTT assay; format: functional; how it was run: as §1
[9] = Antifungal activity against Madurella mycetomatis isolate 49 by XTT assay; format: functional; how it was run: as §1
[10] = Antifungal activity against Madurella mycetomatis isolate 50 by XTT assay; format: functional; how it was run: as §1
[11] = Antifungal activity against Madurella mycetomatis isolate 52 by XTT assay; format: functional; how it was run: as §1
[12] = Antifungal activity against Madurella mycetomatis isolate 54 by XTT assay; format: functional; how it was run: as §1
[13] = Antifungal activity against Madurella mycetomatis isolate 55 by XTT assay; format: functional; how it was run: as §1
[14] = Antifungal activity against Madurella mycetomatis isolate 64 by XTT assay; format: functional; how it was run: as §1
[15] = Antifungal activity against Madurella mycetomatis isolate 68 by XTT assay; format: functional; how it was run: as §1
[16] = Antifungal activity against Madurella mycetomatis isolate 73 by XTT assay; format: functional; how it was run: as §1
[17] = Antifungal activity against Madurella mycetomatis isolate 83 by XTT assay; format: functional; how it was run: as §1
Aspergillus fumigatus [18] = assay: Antifungal activity against Aspergillus fumigatus ATCC 204305 by XTT assay; format: functional; conditions: for minimal effective concentration: read-out: MEC
How it was run: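 XTT viability assay in RPMI, run independently in triplicate, with a conidial inoculum. Twofold dilutions from 0.007 to 128 mg/liter for echinocandins and 0.016 to 16 mg/liter for KTZ. Drugs dissolved in DMSO, except micafungin in normal saline. MIC is the first concentration giving more than 80% spectrophotometric reduction. MEC is the first concentration with altered growth.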

Madurella mycetomatis = assay: Inhibition of beta-1,3-D-glucan synthesis in Madurella mycetomatis isolate 55 after 7 days by […] assay; format: functional
How it was run: (§2)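 A hyphal suspension in RPMI was exposed to drug in tubes for 7 days at 37°C. Mycelium was freeze-dried, taken up in 1 M NaOH, probe-sonicated for 15 s and held at 52°C for 30 min. Glucan was measured by aniline blue fluorescence with curdlan as standard, then scaled to viable cells from XTT relative to growth control. Results are means with standard deviation.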

Aspergillus fumigatus [19] = assay: Inhibition of beta-1,3-D-glucan synthesis in Aspergillus fumigatus ATCC 204305 after 48 hrs by […] assay; format: functional, organism-based
How it was run: as §2, with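 “conidial” for “hyphal”, “48 h.” for “7 days at 37°C.”, “corrected” for “scaled”, “by XTT.” for “from XTT relative to growth control.”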

| Compound | MIC [1] [µg/mL] | MIC [2] [µg/mL] | MIC [3] [µg/mL] | MIC [4] [µg/mL] | MIC [5] [µg/mL] | MIC [6] [µg/mL] | MIC [7] [µg/mL] | MIC [8] [µg/mL] | MIC [9] [µg/mL] | MIC [10] [µg/mL] | MIC [11] [µg/mL] | MIC [12] [µg/mL] | MIC [13] [µg/mL] | MIC [14] [µg/mL] | MIC [15] [µg/mL] | MIC [16] [µg/mL] | MIC [17] [µg/mL] | MIC (Aspergillus fumigatus [18]) [µg/mL] | minimal effective concentration (Aspergillus fumigatus [18]) [µg/mL] | inhibition (Madurella mycetomatis) | also measured |
| --- | --- | --- | --- | --- | --- | --- | --- | --- | --- | --- | --- | --- | --- | --- | --- | --- | --- | --- | --- | --- | --- |
| CC(=O)N1CCN(c2ccc(OCC3COC(Cn4ccnc4)(c4ccc(Cl)cc4Cl)O3)cc2)CC1 (configuration not stated) | 0.063 (≈ 0.119 µM) | 1 (≈ 1.88 µM) | 0.063 (≈ 0.119 µM) | 0.031 (≈ 0.0583 µM) | 0.125 (≈ 0.235 µM) | 0.063 (≈ 0.119 µM) | 0.25 (≈ 0.47 µM) | 0.016 (≈ 0.0301 µM) | 0.031 (≈ 0.0583 µM) | 0.063 (≈ 0.119 µM) | 0.25 (≈ 0.47 µM) | 0.031 (≈ 0.0583 µM) | 0.25 (≈ 0.47 µM) | 0.063 (≈ 0.119 µM) | 0.125 (≈ 0.235 µM) | 0.063 (≈ 0.119 µM) | 0.125 (≈ 0.235 µM) | – | – | – | – |
| CCCCCOc1ccc(-c2ccc(-c3ccc(C(=O)N[C@H]4C[C@@H](O)[C@@H](O)NC(=O)[C@@H]5[C@@H](O)[C@@H](C)CN5C(=O)[C@H]([C@@H](C)O)NC(=O)[C@H]([C@H](O)[C@@H](O)c5ccc(O)cc5)NC(=O)[C@@H]5C[C@@H](O)CN5C(=O)[C@H]([C@@H](C)O)NC4=O)cc3)cc2)cc1 [ANIDULAFUNGIN] ({pTerphenylCO(4''-OnC5H11)}-[Orn(4R-OH,5R-OH)]T[Hyp][hTyr(3S-OH,4S-OH)]T[Pro(3S-OH,4S-Me)]; lactam 1-C) | > 128 | > 128 | > 128 | > 128 | 0.5 (≈ 0.438 µM) | > 128 | > 128 | > 128 | > 128 | > 128 | > 128 | > 128 | > 128 | > 128 | > 128 | > 128 | > 128 | > 128 | < 0.007 | inactive | inhibition (Aspergillus fumigatus [19]): inactive |
| CC[C@H](C)C[C@H](C)CCCCCCCCC(=O)N[C@H]1C[C@@H](O)[C@@H](NCCN)NC(=O)[C@@H]2[C@@H](O)CCN2C(=O)[C@H]([C@H](O)CCN)NC(=O)[C@H]([C@H](O)[C@@H](O)c2ccc(O)cc2)NC(=O)[C@@H]2C[C@@H](O)CN2C(=O)[C@H]([C@@H](C)O)NC1=O [CASPOFUNGIN] | 64 (≈ 58.5 µM) | 128 (≈ 117 µM) | 128 (≈ 117 µM) | 64 (≈ 58.5 µM) | 16 (≈ 14.6 µM) | 128 (≈ 117 µM) | 64 (≈ 58.5 µM) | 64 (≈ 58.5 µM) | 32 (≈ 29.3 µM) | 128 (≈ 117 µM) | 128 (≈ 117 µM) | 64 (≈ 58.5 µM) | 128 (≈ 117 µM) | 64 (≈ 58.5 µM) | 64 (≈ 58.5 µM) | 64 (≈ 58.5 µM) | 128 (≈ 117 µM) | 128 (≈ 117 µM) | 0.125 | inactive | – |
| CCCCCOc1ccc(-c2cc(-c3ccc(C(=O)N[C@H]4C[C@@H](O)[C@@H](O)NC(=O)[C@@H]5[C@@H](O)[C@@H](C)CN5C(=O)[C@H]([C@H](O)CC(N)=O)NC(=O)[C@H]([C@H](O)[C@@H](O)c5ccc(O)c(OS(=O)(=O)O)c5)NC(=O)[C@@H]5C[C@@H](O)CN5C(=O)[C@H]([C@@H](C)O)NC4=O)cc3)no2)cc1 [MICAFUNGIN] (X1-[Orn(4R-OH,5R-OH)]T[Hyp][hTyr(3S-OH,4S-OH,3'-OSO3H)][Gln(3R-OH)][Pro(3S-OH,4S-Me)]; lactam 1-C) | > 128 | > 128 | > 128 | > 128 | 8 (≈ 6.3 µM) | 128 (≈ 101 µM) | > 128 | > 128 | > 128 | > 128 | > 128 | > 128 | > 128 | > 128 | > 128 | > 128 | 128 (≈ 101 µM) | – | – | inactive | inhibition (Aspergillus fumigatus [19]): inactive |
